From ChEMBL document CHEMBL1145067, “3'-C-branched-chain-substituted nucleosides and nucleotides as potent inhibitors of Mycobacterium tuberculosis thymidine monophosphate kinase” (J Med Chem, 2003)

What was measured:
[1] = ratio of Ki (Ki TMPKh / KiTMPKmt) was determined
Thymidylate kinase = target: T1, Thymidylate kinase (Mycobacterium tuberculosis, UniProt P9WKE1); experiment: In Vitro inhibition of Thymidine […] Kinase of Mycobacterium tuberculosis (TMPKm)
T1 sequence (P9WKE1 whole entry): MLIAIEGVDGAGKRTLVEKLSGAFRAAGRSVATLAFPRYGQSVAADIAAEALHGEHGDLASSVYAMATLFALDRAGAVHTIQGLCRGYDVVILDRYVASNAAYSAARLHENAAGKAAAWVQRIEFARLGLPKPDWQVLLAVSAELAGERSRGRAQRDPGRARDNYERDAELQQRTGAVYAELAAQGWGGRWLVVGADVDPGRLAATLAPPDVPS
Procedure, shortened: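 Recombinant TMPKmt or human TMPKh overexpressed in E. coli. ATP was fixed at 0.5 mM and dTMP at 0.05 mM; analogues were varied over 0.01–4 mM.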

[2] = ratio of Ki (Km TMPKh / Ki TMPKmt) was determined
[3] = target: Thymidylate kinase (Homo sapiens) (UniProt P23919); experiment: In Vitro inhibition of […] (TMPKh); No inhibition at 4000 uM
Thymidylate kinase (Homo sapiens), sequence (P23919 whole entry, looked up): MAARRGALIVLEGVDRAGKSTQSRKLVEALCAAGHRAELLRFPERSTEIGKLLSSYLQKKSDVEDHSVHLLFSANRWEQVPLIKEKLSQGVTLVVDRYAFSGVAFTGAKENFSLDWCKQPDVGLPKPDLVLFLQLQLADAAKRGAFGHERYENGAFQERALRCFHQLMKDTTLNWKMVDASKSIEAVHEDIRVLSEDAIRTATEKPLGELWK

[4] = ratio of Km (Km TMPKh / Km TMPKmt) was determined

Structure (SMILES)	SI [1]	Ki (Thymidylate kinase)	further results
Cc1cn([C@@H]2O[C@H](COP(=O)(O)O)[C@@H](CN)[C@H]2O)c(=O)[nH]c1=O	0.9	315 µM	–
Cc1cn([C@@H]2O[C@H](CO)[C@@H](CN)[C@H]2O)c(=O)[nH]c1=O	0.3	393 µM	–
Cc1cn([C@H]2C[C@H](CO)[C@@H](COP(=O)(O)O)O2)c(=O)[nH]c1=O	1.5	29 µM	–
Cc1cn([C@H]2C[C@H](N=[N+]=[N-])[C@@H](COP(=O)(O)O)O2)c(=O)[nH]c1=O	–	–	SI [2]: 1.2
Cc1cn([C@@H]2O[C@H](COP(=O)(O)O)[C@@H](CN=[N+]=[N-])[C@H]2O)c(=O)[nH]c1=O	–	116 µM	–
Cc1cn([C@H]2C[C@H](CN)[C@@H](COP(=O)(O)O)O2)c(=O)[nH]c1=O	0.4	10.5 µM	–
Cc1cn([C@@H]2O[C@H](CO)[C@@H](CN=[N+]=[N-])[C@H]2O)c(=O)[nH]c1=O	–	770 µM	NI [3]: No inhibition at 4000 uM
Cc1cn([C@H]2C[C@H](O)[C@@H](COP(=O)(O)O)O2)c(=O)[nH]c1=O	–	–	SI [4]: 1.1
Cc1cn([C@H]2C[C@H](CF)[C@@H](COP(=O)(O)O)O2)c(=O)[nH]c1=O	2.7	15 µM	–
Cc1cn([C@H]2C[C@H](CN)[C@@H](CO)O2)c(=O)[nH]c1=O	3.9	57 µM	–
Cc1cn([C@H]2C[C@H](CN=[N+]=[N-])[C@@H](CO)O2)c(=O)[nH]c1=O	26	40 µM	–
Cc1cn([C@H]2C[C@H](CCO)[C@@H](CO)O2)c(=O)[nH]c1=O	–	156 µM	–
Cc1cn([C@H]2C[C@H](CF)[C@@H](CO)O2)c(=O)[nH]c1=O	21.6	45 µM	–
Cc1cn([C@H]2C[C@H](CN=[N+]=[N-])[C@@H](COP(=O)(O)O)O2)c(=O)[nH]c1=O	2.7	12 µM	–
Cc1cn([C@H]2C[C@H](N=[N+]=[N-])[C@@H](CO)O2)c(=O)[nH]c1=O [ZIDOVUDINE]	–	28 µM	–
Cc1cn([C@H]2C[C@H](CO)[C@@H](CO)O2)c(=O)[nH]c1=O	10	41 µM	–
